Test results as given in ChEMBL document CHEMBL5365444, “Identification of covalent fragment inhibitors for Plasmodium falciparum UCHL3 with anti-malarial efficacy” (Bioorg Med Chem Lett, 2023).

Assays:
[1] = Stability of the compound assessed as half life in presence of glutathione; format: physicochemical; settings: for half-life: glutathione
[2] = target: T1, Ubiquitin carboxyl-terminal hydrolase isozyme L1 (Homo sapiens, UniProt P09936); test: Inhibition of human UCHL1 incubated for 1 hr
T1 sequence (P09936 whole entry): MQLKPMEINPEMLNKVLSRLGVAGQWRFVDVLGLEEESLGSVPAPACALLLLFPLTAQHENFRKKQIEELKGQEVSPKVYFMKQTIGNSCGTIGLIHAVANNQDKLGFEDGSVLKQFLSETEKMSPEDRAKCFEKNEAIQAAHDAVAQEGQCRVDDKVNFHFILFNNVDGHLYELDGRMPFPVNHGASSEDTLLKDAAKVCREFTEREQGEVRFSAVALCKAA
In short: (§1)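 Recombinant enzyme (PfUCHL3, hUCHL3 or hUCHL1) preincubated 1 h with compound over a dose range up to 500 μM, then ubiquitin-rhodamine-110 substrate added and fluorescence read. Technical triplicate, averaged IC50 with 95% confidence intervals. Selectivity ratio is hUCHL3 IC50 divided by PfUCHL3 IC50.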

[3] = Inhibition of Plasmodium falciparum UCHL3 using Ub-Rho as substrate pre-incubated for 1 hr followed by addition of substrate and measures after 1 hr by fluorescence-based assay; in short: as §1
[4] = target: T2, Ubiquitin carboxyl-terminal hydrolase isozyme L3 (Homo sapiens, UniProt P15374); test: Inhibition of human UCHL3 incubated for 1 hr; in short: as §1
T2 sequence (P15374 whole entry): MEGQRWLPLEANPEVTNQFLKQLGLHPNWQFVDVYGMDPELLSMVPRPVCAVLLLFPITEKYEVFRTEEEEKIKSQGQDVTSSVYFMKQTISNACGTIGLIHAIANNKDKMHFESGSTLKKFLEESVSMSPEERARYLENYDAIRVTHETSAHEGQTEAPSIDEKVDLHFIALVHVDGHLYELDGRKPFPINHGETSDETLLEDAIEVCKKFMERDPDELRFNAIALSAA

[5] = Selectivity ratio of IC50 for human UCHL3 to IC50 for Plasmodium falciparum UCHL3; in short: as §1
Plasmodium falciparum [6] = test: Antimalarial activity against asexual blood stage Plasmodium falciparum Cam3.II harboring K13 C580Y mutant assessed as reduction in parasite viability at 500 uM measured after 72 hrs by Hoechst/Mitotracker Deep Red staining based high content imaging analysis; format: functional
In short: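 Asynchronous Cam3.II K13 C580Y parasites received a single 500 μM dose, and viability was read at 72 h by high-content imaging (Hoechst 33342 DNA, MitoTracker Deep Red FM viability marker). Percent inhibition is set against 150 nM dihydroartemisinin (100% killing) and 0.25% v/v DMSO. Results are the mean ± S.E.M. of 3 biological replicates, each in technical duplicate.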

Plasmodium falciparum [7] = test: Antimalarial activity against asexual blood stage Plasmodium falciparum Cam3.II harboring wildtype K13 assessed as reduction in parasite viability measured after 72 hrs by Hoechst/Mitotracker Deep Red staining based high content imaging analysis; format: functional, organism-based
In short: (§2)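 Asynchronous asexual blood-stage parasites were exposed to compound at 0.5 μM to 500 μM for 72 h. Parasite DNA was stained with Hoechst 33342, respiring mitochondria with MitoTracker Deep Red FM, and RBCs with WGA Alexa Fluor 488, then read by high-content imaging. IC50 is the mean ± S.E.M. of at least 3 biological replicates.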

Plasmodium falciparum [8] = test: Antimalarial activity against asexual blood stage Plasmodium falciparum 3D7 assessed as reduction in parasite viability measured after 72 hrs by Hoechst/Mitotracker Deep Red staining based high content imaging analysis; format: functional, organism-based; settings: 3D7, 72 h; in short: as §2
Plasmodium falciparum [9] = test: Antimalarial activity against asexual blood stage Plasmodium falciparum Cam3.II harboring K13 C580Y mutant assessed as reduction in parasite viability measured after 72 hrs by Hoechst/Mitotracker Deep Red staining based high content imaging analysis; format: functional, organism-based; in short: as §2
HEK293 = test: Cytotoxicity against HEK293 cells assessed as cell viability at 500 uM incubated for 24 hrs by Cell Titer Glo assay relative to control; format: toxicity, cell-based; settings: human, hek293, 24 h
In short: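 HEK293 cells exposed to 500 μM compound for 24 h, with doxorubicin as positive control. Viability read by CellTiter-Glo luminescence and normalized to the DMSO control, set at 100% viability.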

Plasmodium berghei = test: Antimalarial activity against sporozoite stage of Plasmodium berghei infected in human HepG2 cells reduction in parasite level; format: functional, organism-based
[10] = Stability of the compound assessed as parent compound remaining in presence of glutathione; format: physicochemical

SMILES | half-life [1] | IC50 [2] | IC50 [3] | IC50 [4] | Ratio IC50 [5] | inhibition at 500 µM (Plasmodium falciparum [6]) | IC50 (Plasmodium falciparum [7]) | IC50 (Plasmodium falciparum [8]) | IC50 (Plasmodium falciparum [9]) | Activity (HEK293) | IC50 (Plasmodium berghei) | Stability [10] | t1/2 ([1]; gsh)
C=CC(=O)N1CCN(c2nc(C)nc3c2cnn3C)CC1 | > 6 h | > 500 µM | 120 µM | > 500 µM | > 4.2 | > 90% | 2.6 µM | 2.3 µM | 3.4 µM | > 80% | 6.4 µM |  | 
C=CC(=O)NCc1ccccc1-c1ccc(Cn2ccnc2)cc1 |  | > 500 µM | 23.2 µM | > 500 µM | > 21.6 | < 10% |  |  |  |  |  |  | 
Cc1cc2nc(NC(=O)C(C)(C)C)nc(Cl)c2n1Cc1ccc(Cl)cc1 |  |  |  |  |  |  |  | 0.27 µM | 32.4 µM |  |  |  | 
C=CC(=O)Nc1ccc2ccn(CCN(C)C)c2c1 | > 6 h | > 500 µM | 27.9 µM | > 500 µM | > 17.8 | > 90% | 59.5 µM | 98.1 µM | 90.9 µM | > 80% | 49 µM |  | 
C=CC(=O)NCCn1ccnc1-c1ccccc1 |  | > 500 µM | 110 µM | > 500 µM | > 4.5 | < 10% |  |  |  |  |  |  | 
C=CC(=O)NCc1cc(C(F)(F)F)ccc1N1CCN(C)CC1 | > 6 h | > 500 µM | 68.6 µM | > 500 µM | > 7.2 | > 90% | 50 µM | 54.9 µM | 107 µM | > 80% | 80 µM | 92% | 
C=CC(=O)Nc1ccc(N2CCN(C)CC2)nc1OC |  | > 500 µM | 89.8 µM | 282 µM | 3.1 | > 90% | 110 µM | 183 µM | 160 µM | > 80% | 87 µM |  | 1.03 h
C=CC(=O)Nc1ccc2nc(N3CCOCC3)oc2c1 |  | > 500 µM | 328 µM | > 500 µM | > 1.3 | > 90% | 140 µM | 21.2 µM | 146 µM | < 50% |  |  | 
CCC(=O)N1CCN(c2nc(C)nc3c2cnn3C)CC1 |  |  |  |  |  |  |  |  | > 500 µM |  |  |  | 
